Tested on: MS2 coat protein
Assay: apparent Kd, MS2 coat protein; higher = weaker binding; RNA-MaP array; FMN 200 µM where present
Procedure, shortened: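 Designs were transcribed by stalled E. coli RNA polymerase on Illumina sequencing-chip clusters. They were titrated with SNAP-549-labelled MS2 coat protein from 0.7 or 1.5 nM, doubling to 3 µM, without and then with constant ligand. Buffer: 100 mM Tris-HCl pH 7.5, 80 mM KCl, 4 mM MgCl2, BSA, DTT, yeast tRNA, Tween-20. Green signal was normalised to red-channel RNA signal and control-cluster median Fmax. Apparent Kd is the median of filtered per-cluster binding-curve fits.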

[1] = designed as: ON switch for flavin mononucleotide, no ligand
[2] = ligand present: flavin mononucleotide, designed as: ON switch for flavin mononucleotide
[3] = designed as: OFF switch for flavin mononucleotide, no ligand
[4] = ligand present: flavin mononucleotide, designed as: OFF switch for flavin mononucleotide

Sequence	apparent Kd [1]	apparent Kd [2]	apparent Kd [3]	apparent Kd [4]
GCUUUUCUAGCCAAGUGGUAGAGCGCAGAAGGCCAACAUGAGGAUCACCCAUGUAUAAAGAACAUGGAGGAUAUGCGUCACCUU	73.7 nM	6.5 nM	–	–
AAGAAGUCAGGAUAUGCAUGGCGGGACUUGCGUCGUGGCGUGCAGAAGGGACAUGAGGAUCACCCAUGUGGAGG	–	–	162 nM	222 nM
UGGUACUAGGGAGGAUAUGGGAAGAUACAUGAGGAUCACCCAUGUUUAAGGAUGCCGAGAGGCAACUAGAAGGCCCUAGUACCU	851 nM	97 nM	–	–
GCUGCAUGUGAGAAGGCGAUCAUGAAACAUGAUCGAGGAUAUCAUGUAAACAUGAGGAUCACCCAUGUAUGGGUAUUAAGCAGC	–	59.3 nM	–	–
CGCUAGGAUGGGUCUAAUGGACCACAGGAUAUGCUUGUACAUGAGGAUCACCCAUGUAAUAUUGUGCAGAAGGGUGGAUUCACG	54.8 nM	8.27 nM	–	–
ACUAUACGAGGAUAUACUGUCAGUACUCAGACAUAAAUAUGACAUGAGGAUCACCCAUGUAGAAGGCGUUUACU	–	–	29 nM	39 nM
GGAUCGAGAGUGAGGAUAUGCUGGUCCUUGGAUCAGCAGAAGGCACAUGAGGAUCACCCAUGUGGUUCCGAUCC	–	–	28.8 nM	244 nM
UUCCUGGUGUAGAAGGAGGCCGAGCUCAAGCGGACGUCCUGAAUUGCGGGCCUAGGAUAUACAUGAGGAUCACCCAUGUACGGA	–	–	39.8 nM	111 nM
GUAAACCGGUGAGGAUAUUUAUAAUAGAGCUUUAUGAUAUACAUGAGGAUCACCCAUGUUACUUUAAAGAAGGCAUCGGAAAUG	–	–	21.4 nM	17.2 nM
AGCUGGUGACAGCAAGAAGUUUAACAUGAGGAUCACCCAUGUAGAAGGCUGUACGGUUACCGUACAGAGGAUAUACAUAGAAAG	–	–	43.7 nM	57.5 nM
CGCUAGGAUGGGUCUAAUGGACCUCAGGAUAUGCUUGUACAUGAGGAUCACCCAUGUAAUAUUGUGCAGAAGGGAGGAUCCACG	18.9 nM	6.56 nM	–	–
GGUGUGUUAGGAUAUCGCGGCGGCGGCGUUUGUUGUUGUUGUGAGAAGGAACAUGAGGAUCACCCAUGUGCGCC	–	–	27.3 nM	75.5 nM
GUGCCUUGGGAGAAGGCCGUAUGCAAAGCAUACGGAGGAUAUUCAUACCGGAAACGGACAUGAGGAUCACCCAUGUGGCACAAA	1360 nM	46.1 nM	–	–
AUAACUGUACGAGGAUAUCCAAGGGCAGCCCUAGGAGAAGGCGUACAUGAGGAUCACCCAUGUACUAUAUGGAGUUCGCUCGUG	–	–	30.7 nM	88.4 nM
AUUUAAAUGUCAGGAUAUGUUAGUUUAUACAUAGUAGAAGGGAUAAUUAUACUCAUGUACAUGAGGAUCACCCAUGUUAAAUCA	212 nM	98.5 nM	–	–
AAGGAGUUAGGAUAUGCUGCUCGUCACUUGCGUGAUGAGUAGCAGAAGGGACAUGAGGAUCACCCAUGUAAAGA	–	–	41.9 nM	21.9 nM
AACUCACAUGAGGAUCACCCAUGUGAGGAUAUAUUAAUAUGUAUGUUAUUAUGUAUUGAUAGAAGGCGCGUGAU	–	–	46.3 nM	49.1 nM
CUUUUGUGAGGAUAUCAGUAGUAAUAAUAUAAAAUUACUACUGAGAAGGCACAUGAGGAUCACCCAUGUUCCUC	–	–	37.2 nM	185 nM
UUUUUGUCAGGAUAUCGUUAAUUUAAUUGUUUGUAUUAGUUCGAGAAGGGACAUGAGGAUCACCCAUGUUUUUU	–	–	23.9 nM	39.6 nM

Sequence	apparent Kd [1]	apparent Kd [2]	apparent Kd [3]	apparent Kd [4]
UGCUGGUGACAGCAUCCAUCAAAACAUGAGGAUCACCCAUGUAGAAGGCUGUACGGUUACCGUACAGAGGAUAUACAAUGAUGC	–	–	15.4 nM	29.4 nM
CACGGCUUAGGAUAUACAUGAGGAUCACCCAUGUGGGAAAGCCAAGGCGUGGUAAAGUGUAGAAGGAAGAAGGA	–	–	13.4 nM	14.9 nM
AAAUAGGCAGGAUAUACAUGAGGAUCACCCAUGUGCCUAUGAAAGGUAAUUUUGAAAGGUAGAAGGGCCUAAAA	–	–	10.5 nM	12.1 nM
UGUGGCGGUCAGAAGGCAACGUUGACAUGAGGAUCACCCAUGUUACCCUUGAGGAUAUGGCGGGCCUCACGUCGGUGGUAAUGA	93.8 nM	23.3 nM	–	–
GAGAUACAUGAGGAUCACCCAUGUGAGGAUAUCGGUUGGAGGAGGUGGAGGUUGAGUACGAGAAGGCACGGAUC	–	–	25 nM	28.3 nM
GUGCACAUUCGAGGAUAUCGGAGAGAGAUCCUUCGAGAAGGCGAUUCAUGCUGUAUUAUCCUGGACAUGAGGAUCACCCAUGUG	199 nM	127 nM	–	–
AAAAAACAUGAGGAUCACCCAUGUAAUAAAACGUCAGGAUAUUGAUUUUAUUAUUUAUUGCGAGAAGGGACAAAAA	37.1 nM	24.4 nM	–	–
AUGGUACAUGAGGAUCACCCAUGUCCAGCAAAUCAAGGAUAUGGACGACAAAUUUCUCGGCCAGAAGGUGAAACAA	39.4 nM	21.5 nM	–	–
GCGUCAGAAUUAAUUGUGACAGACAGAAGGCAAUAGUUCAUGUCAGACAUGAGGAUCACCCAUGUUGAGGAUAUGUAUUGACAC	–	–	5.62 nM	5.65 nM
GGUACCAUCGCAGGAUAUGCUAGGGUUUCCUUAGCAGAAGGGUGAUAACAUGAGGAUCACCCAUGUGGUACCGGGCGUGAGCCC	95 nM	1160 nM	–	–
GAAAACGGAGAGGAUAUUUGAGAUCAAAGCUCCAAAGAAGGCUCCACAUGAGGAUCACCCAUGUGGUCUUCAAU	–	–	14.6 nM	107 nM
UCGGACGUCGUAGGAUAUGUAGGAUAUUCCUACAUGAGGAUCACCCAUGUUGACAUGGAAGAAGGACAGAAGGACGAUGUCCAU	192 nM	4.7 nM	–	–
AUUAUGUUAGGAUAUGCUUAUGGUGGAUAGUCCAAUAUGGUGCAGAAGGGACAUGAGGAUCACCCAUGUACUGA	–	–	83.2 nM	90.3 nM
AUCAGCUCGUCAGGAUAUACGUCACUGCGUCAGCAGUGUGGUAAGAUCACAUGAGGAUCACCCAUGUAGAAGGUACGAGCUGAU	–	–	8.6 nM	13.8 nM
GUCAGUUCGUGAGGAUAUACAACACUGCUUCGGCAGUGUAUUAAGAUCACAUGAGGAUCACCCAUGUAGAAGGCACGAGCUGAU	–	–	14 nM	269 nM
GAUCCGGUCAAGAGGAUUUUGGAGUGAGAAGGGAGGCUGCUACAUGAGGAUCACCCAUGUGAUACUCAGGAUAUUAGUCUACUA	215 nM	155 nM	–	–
GUCAUACAUGAGGAUCACCCAUGUGAGGAUAUGAGUGGUGCUGAUAGGUCGGCACCACUCAGAAGGCGCAUGAU	–	–	77.1 nM	293 nM
GGGUACAUCGGAGGAUAUCAUGAAAAUACAUGAGGAUCACCCAUGUCGAUGGAGACAUCGGAGAUUGAGAAGGCCGAUGUACCG	11.9 nM	6.01 nM	–	–
AAGAAAGAAACGCAGGAUAUGCAAAACAAAACAUGAGGAUCACCCAUGUCAAACAAACAAACAAAGCAGAAGGGCGAAAGAAAGAA	23.1 nM	16.4 nM	–	–

Sequence	apparent Kd [1]	apparent Kd [2]	apparent Kd [3]	apparent Kd [4]
UUAGUCAUGUAAGGAUAUCCGAUGCGAAGCGUUGGAGAAGGUACAUGAGGAUCACCCAUGUUCUGCGUCUGAGUACAGAUGCUA	–	–	494 nM	174 nM
GACUUCCGAGGAUAUACAUGAGGAUCACCCAUGUGCUUCAGCAUUUUUUGAUGCAUGGGUAGAAGGCGGUAGUU	–	–	261 nM	281 nM
ACCUCACAUGAGGAUCACCCAUGUCAGGAUAUCUUUUAAAACAGCAAUCCUGUCGCUGAGAGAAGGGACAUUAA	–	–	27.6 nM	35.6 nM
CUGAGCUGAGGAUAUACAUGAGGAUCACCCAUGUUAAGCAGCUAGCGUAAAAGCAGAUGUAGAAGGCAGUUCGG	–	–	18.9 nM	20.3 nM
UUUUCUCGUGAGAAGGACAUGAGGAUCACCCAUGUAGGAUAUCGUGGGAGACAGGAAUUGAAUCUUCGGAUUCAAUUCCUGUCU	104 nM	8.82 nM	–	–
UUAUUCAGAGGAUAUGCGCAUAGAUAAGACUUUUUUUCUUAACAUGAGGAUCACCCAUGUAGAAGGCUGUAAUU	–	–	18.4 nM	18.7 nM
AAAAUCUAUAGAGGAUAUCCAUACGCUGCAUACGGAGAAGGCUAACAAUCAUGAGGACAUGAGGAUCACCCAUGUUGUGACCAU	17.6 nM	9.82 nM	–	–
AAAAUCUAUAGAGGAUAUCGUUUUUAAAGAAAAUGAGAAGGCUAACAAUCAUGAGGACAUGAGGAUCACCCAUGUUGUGACCAU	19.6 nM	10.2 nM	–	–
UACCUGAGGCCAAGCUUUAGGUAUACAUGAGGAUCACCCAUGUAGGAUAUGGUAGGCUUUGCUUACCAGAAGGACAUGUUAAUU	–	–	19 nM	64.9 nM
CGGCGCUGUCGAGAGGAUAUGCGGUGACGGACAUGAGGAUCACCCAUGUUAGCGAUAGCGUUACGGUAGAAGGCUCUACAGUCGC	76.8 nM	15.4 nM	–	–
GCCUUAUCCGUCAGGAUAUACAGCCGCUAGUUGUUGUAGAAGGGACAUGAGGAUCACCCAUGUACGUACCAUUG	–	–	20.3 nM	30.7 nM
GGCUGUUUAGGAUAUACAUGAGGAUCACCCAUGUCGUUUAAUACAGACGGAUCCAACUGUAGAAGGAGAUGCCG	–	–	102 nM	79.7 nM
UUGACAUUCAAGAAGGGUCACUCUACAUGAGGAUCACCCAUGUCUAUGGACAGGAUAUUGAUCGUCACCUGGUUAGCUUUCGGU	770 nM	19 nM	–	–
AUAGCAACAUGAGGAUCACCCAUGUAGGAUAUCGCUAUUGUAAUCAUGAAACAUGAUUACAAUAGCGAGAAGGACAUAUGCUAA	–	–	7.84 nM	10.2 nM
UGCUACGUUUCGUAGCAGCUAGGUGAGGAUAUUCAAUUUUUCACAUGAGGAUCACCCAUGUAUGUGAAGAAGGCGCCUAGAAAA	10.2 nM	4.56 nM	–	–
GGAUAGGACAGAGGAUAUACGUGCUAUAGAUACUAGCAAAAUUUCCUCACAUGAGGAUCACCCAUGUAGAAGGCUGUCCUAUCG	–	–	16.8 nM	354 nM
UCCAGACAUGAGGAUCACCCAUGUGAGGAUAUGAUGCGAUCGUCGAAAGACGAUAGCAUCAGAAGGCACGUAUG	–	–	33.7 nM	48.3 nM
UCGGGUUAUACAGGAUAUGUUUAGGAUAAUACAUGCAGUUAUUAAUUAAUGACAGAAGGGUAUACAUGAGGAUCACCCAUGUCA	–	–	707 nM	374 nM
